S1P4 antag = antagonists of human S1P4 receptor; inhibition, % at 4.98 µM; AID 1510; actives 0.26% (n = 220,000); S1P4-expressing cells, antagonist mode, reporter read-out; in the data active = inhibition above about 29%;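 also: 0% = wells stimulated with agonist and 100% = vehicle wells without agonist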
S1P3 antag = blocks the human S1P3 receptor. Q99500. CHO S1P3 NFAT-BLA reporter, FRET fluorescence, antagonist mode. inhibition, % at 4.98 µM. actives 0.27% (n = 170,000). AID 485;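 active = inhibition above the plate cutoff, the mean inhibition of test wells on that plate plus 3 SD, cut at about 28% in these data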;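 also: cells challenged with S1P at its EC80 of 0.8 µM; blue over green emission ratio from cleaved BLA substrate after 4 h stimulation; 0% = S1P-stimulated wells and 100% = unstimulated DMSO-only wells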
Target sequence (Q99500 whole entry, looked up): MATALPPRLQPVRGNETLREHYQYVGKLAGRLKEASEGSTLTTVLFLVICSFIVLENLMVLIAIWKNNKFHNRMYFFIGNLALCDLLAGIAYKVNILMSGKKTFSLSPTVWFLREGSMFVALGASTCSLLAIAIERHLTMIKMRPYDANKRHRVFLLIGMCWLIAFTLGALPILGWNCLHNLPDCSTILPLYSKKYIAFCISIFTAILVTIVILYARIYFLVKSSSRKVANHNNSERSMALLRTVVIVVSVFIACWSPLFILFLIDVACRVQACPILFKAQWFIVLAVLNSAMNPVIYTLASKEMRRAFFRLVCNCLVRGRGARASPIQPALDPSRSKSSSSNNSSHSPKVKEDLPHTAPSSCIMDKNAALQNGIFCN
MDM2 E3 inh = blocks human Mdm2 ubiquitin ligase activity; cell-based MDM2 ubiquitination luciferase reporter, 2 h; 0 = plate control, 100 = twice control, blank-subtracted; signal enhancement, % at 5 µM; actives 0.11% (n = 210,000); Q00987;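 active = signal enhancement of 30% or more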;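 also: luminescence tracks abundance of the self-degrading MDM2-luciferase fusion protein; higher signal means inhibition of MDM2 E3 ligase activity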
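Assay system: stable mammalian line carrying autodegrading MDM2–luciferase fusion reporter; Input: 2000 cells in each well; Compound dosing: single-point 5 µM; Schedule: 2 h compound exposure at 37 °C; Signal: SteadyLite luciferase luminescence after 15 min room-temperature reagent incubation; Evaluation: % luminescence enhancement versus blank-corrected plate control mean; Benchmarks: plate controls and plate blanks.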
S1P4 ag = agonists of human S1P4 receptor; AID 1509; activation, % at 4.98 µM; actives 0.35% (n = 220,000); S1P4-expressing cell line, agonist reporter assay; in the data active = activation above about 11%;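 also: 0% = DMSO vehicle and 100% = reference agonist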
Lmaj promast = reduces viability of Leishmania major promastigotes. AID 1063. actives 9% (n = 200,000). resazurin fluorescence viability. inhibition, % at 10 µM; in the data active = inhibition above about 50%;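 also: promastigotes grown with compound for 44 hours at 28 °C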
* = called active by the depositor; . = no result shown. The full list was thinned out, with hits kept by preference.

SMILES	S1P4 antag	S1P3 antag	MDM2 E3 inh	S1P4 ag	Lmaj promast
COc1ccc(NC(=O)c2oc3ccccc3c2NC(=O)c2ccc3c(c2)OCO3)cc1	8	19	-9	0	100*
O=C(NCCCn1ccnc1)c1cc(-c2cccc(O)c2)on1	14	-11	-10	-2	.
O=C(CCCn1cnc([N+](=O)[O-])n1)Nc1cccc(Cl)c1Cl	-12	-8	1	1	94*
O=C(c1coc2ccccc2c1=O)N1CCN(c2cccc(C(F)(F)F)c2)CC1	17	.	-2	-1	-1
Cc1ccc(-c2csc(NC(=O)c3cccc(S(=O)(=O)N4CCN(C)CC4)c3)n2)cc1	-27	.	8	0	6
CC1CCCCN1S(=O)(=O)c1ccc(C(=O)Nc2nnc(-c3ccccc3Cl)o2)cc1 (stereo not given)	-34	-2	-9	-1	99*
Cc1cccc(N2CCN(Cc3cnc(Cl)s3)CC2C)c1 (stereo not given)	-6	-12	-19	-1	78*
CCOC(=O)C1CCCN(C(=O)c2cnn3c(C(F)F)cc(-c4ccc(C)cc4)nc23)C1 (stereo not given)	-7	76*	-23	1	98*
O=C(Nc1cccc(O)c1)c1ccc(Br)cc1	-22	-18	-13	-1	9
COc1ccc(/C=C/C(=O)NC2CCCCCC2)cc1S(=O)(=O)N1CCOCC1	-6	-14	0	1	98*
Cc1cc(C)cc(N=c2c([N+](=O)[O-])nn(-c3ccc(Cl)cc3)n2O)c1	-13	0	-7	1	95*
COc1ccc(NC(=S)N(CCc2nc3cc(C)c(C)cc3[nH]2)Cc2cccnc2)cc1	-8	.	-13	0	90*
Nc1nc(SCC(=O)c2c(N)n(Cc3ccccc3)c(=O)[nH]c2=O)n[nH]1	-10	0	.	1	.
Cc1ccc(C(O)CN2C3=NCCN3c3ccccc32)cc1 (stereo not given)	-12	25	14	2	96*
NC(=O)c1nc(-c2ccco2)nc2c1[nH]c(=O)n2-c1ccc(Cl)c(Cl)c1	-7	2	.	-1	.
CC(=O)N1CCN(C(=O)COc2ccccc2C(=O)Nc2ccccc2)CC1	-5	-12	-6	2	-5
Nc1c(S(=O)(=O)c2cccs2)c2nc3ccccc3nc2n1/N=C/c1cccc(O)c1	-2	-44	-10	-3	58*
Cc1cc2c3c(c1)C1(C(=O)N3C(C)(C)CC2C)C(C#N)=C(N)Oc2cc(O)ccc21 (stereo not given)	-20	5	-3	2	100*
CCOC(=O)C1CCN(C(c2ccccn2)c2c(C)[nH]c3ccccc23)CC1 (stereo not given)	-1	.	-16	0	35
O=C(CNCC1CCCCC1)Nc1cccc(S(=O)(=O)N2CCOCC2)c1	-21	8	-3	0	79*
CC(C)(C)c1ccc(OCC(=O)NNC(=O)Cc2cccs2)cc1	-3	.	-11	-3	-6
COc1ccc(CC(C(=O)Nc2cccc(F)c2)c2nn[nH]n2)c(OC)c1 (stereo not given)	-4	0	-11	1	0
CC(C)COc1ccc(C/C(N)=N/n2cnnc2)cc1	-12	10	-14	1	-3
O=C(CSc1nnc2ccccn12)Nc1cccc(S(=O)(=O)N2CCOCC2)c1	-24	-3	-6	4	-1
C=CCNC(=O)CC(C)C(CCCCC)C(=O)O (stereo not given)	-13	-9	-1	1	-1
SMILES	S1P4 antag	S1P3 antag	MDM2 E3 inh	S1P4 ag	Lmaj promast
Cc1ccc(-c2cc(C(=O)NCc3ccc4c(c3)OCO4)[nH]n2)c(O)c1C	3	-13	-1	-1	54*
COc1ccc(NC(=O)N(CCCN2CCOCC2)Cc2cccnc2)c(OC)c1	1	-15	.	-2	7
C/C(N)=C(/C#N)C(=O)COC(=O)C(c1ccccc1)c1ccccc1	-2	-6	-13	-2	73*
O=C(NCc1ccccc1)C1=C[C@@H](c2ccc(Br)cc2)C[C@@H](OCc2ccc(CO)cc2)O1	3	-24	.	1	55*
CCN(CC)c1ccc2cc(C(=O)Nc3ccc(-n4cnnn4)c(OC)c3)c(=O)oc2c1	.	-24	.	.	.
Cc1ccccc1-c1nn(-c2ccc(F)cc2F)cc1CNCCN(C)C	-2	-4	-11	-1	74*
O=S1(=O)N=C(N(Cc2cccs2)c2ccc(O)cc2)c2ccccc21	-4	-2	-9	1	4
CCCOc1ccc(N2C(=O)CC(N(CCc3ccc(OC)c(OC)c3)C(=S)Nc3ccccc3)C2=O)cc1 (stereo not given)	-28	1	2	1	45
CC1(C)CC2(CCO1)CNC(=O)O2 (stereo not given)	13	3	4	-1	-3
CC(C)CCN(C)C1CCN(S(=O)(=O)c2ccc(F)cc2)CC1	3	-12	-12	-1	95*
Cn1cccc1/C=C1\SC(=O)N(CC(=O)Nc2ccc(Cl)cc2)C1=O	3	.	-4	2	-8
CCOC(=O)c1[nH]cnc1C(=O)Nc1cccc(Cl)c1	2	-11	-8	-1	10
COc1ccc(Oc2ccc(/C=C/C(=O)c3ccc(O)cc3)cc2[N+](=O)[O-])cc1	25	9	-10	1	100*
CCOc1cc(N2CCOCC2)c(OCC)cc1NC(=O)c1cc(C)cc(C)c1	-1	-5	-4	1	7
Cc1cccc(C2=NC(C(F)(F)F)(C(F)(F)F)c3c(n(-c4ccc(F)cc4)c(=O)[nH]c3=O)N2)c1	-4	-1	-2	0	74*
Cc1cccc(NC(=S)N/N=C/c2cccc([N+](=O)[O-])c2)c1	-2	.	-14	-3	-2
C/C(=N/NC(=O)CNC(=O)c1cccs1)c1ccco1	-5	-5	-16	3	.
CC1CCCCN1c1nc(-c2ccncc2)nc2ccccc12 (stereo not given)	2	2	-7	-3	81*
FC(F)(F)C(Oc1nc(NC2CCCCC2)nc(N2CCOCC2)n1)C(F)(F)F	6	5	6	1	81*
COc1ccc(C(CC(=O)c2ccccc2)S(=O)(=O)c2ccc(C)cc2)cc1 (stereo not given)	5	.	2	0	16
CCOc1ccc(S(=O)(=O)N2CCOCC2)cc1[N+](=O)[O-]	-16	-4	-7	1	-1
COc1ccccc1CCNC(=O)CSc1ccc(-c2cccs2)nn1	3	3	-7	1	19
NC(=O)c1ccsc1NC(=O)c1ccc(S(=O)(=O)N2CCCc3ccccc32)cc1	-12	9	.	-1	99*
O=[N+]([O-])c1nn(-c2ccc3c(c2)OCCO3)n(O)c1=NC1CCCCC1	-12	.	-17	-6	70*
CC(NC(=O)Nc1ccccc1)C(c1cccs1)N1CCOCC1 (stereo not given)	-9	-25	-18	-2	-1
C=C(C)C1CC=C(C)/C(=N/NC(=O)COc2cccc(C)c2)C1 (stereo not given)	-15	.	-7	2	24
COc1ccc(CN2CNc3nc4ccccc4n3C2)cc1	-2	.	-7	2	62*
COC(=O)c1ccc(COc2ccccc2/C=C(\C#N)C(=O)Nc2c(C)cc(C)cc2C)cc1	-1	-14	-16	-1	100*

Assay outcomes as filed in PubChem.
